For experiment [1], the system named is Rattus norvegicus. The experiment can be described thus: Triglyceride level in Sprague-Dawley rat serum at 100 mg/kg, po. The format is functional. The procedure, abridged: (§1)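 Male Sprague–Dawley rats (180-200 g), 5 per group, dosed orally once daily for 5 successive days. Twenty-four hours after the last dose, each rat received a single oral dose of 50% CCl4 in corn oil (2.5 ml/kg). Comparison groups were corn oil alone and CCl4 alone. Two days later, blood was taken from the orbital plexus, and serum was separated by centrifugation at 3000 rpm for 15 min for the assays.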

The test system of experiment [2] is Rattus norvegicus. Briefly: Aspartate aminotransferase activity in Sprague-Dawley rat serum at 100 mg/kg, po. The class given is functional. The procedure, abridged:
as §1

Experiment [3] has as its system Rattus norvegicus. The experiment can be described thus: Gamma-glutamyl transferase activity in Sprague-Dawley rat serum at 100 mg/kg, po. The format is functional. The procedure, abridged:
as §1

Experiment [4] has as its system Rattus norvegicus. The experiment can be described thus: Albumin level in Sprague-Dawley rat serum at 100 mg/kg, po. The class given is functional. Summed up: as §1
In experiment [5] the test system is Rattus norvegicus. The experiment can be described thus: Total protein level in Sprague-Dawley rat serum at 100 mg/kg, po. The format is functional. The procedure, abridged: as §1
Experiment [6] has as its system Rattus norvegicus. Briefly: Glucose level in Sprague-Dawley rat serum at 100 mg/kg, po. The format is functional. Summed up:
as §1

Experiment [7] deals with Rattus norvegicus. The experiment can be described thus: Total bilirubin level in Sprague-Dawley rat serum at 100 mg/kg, po. The format is functional. Summed up:
as §1

Experiment [8] deals with Rattus norvegicus. Briefly: Alanine aminotransferase activity in Sprague-Dawley rat serum at 100 mg/kg, po. The format is functional. Summed up:
as §1

Experiment [9] deals with Rattus norvegicus. The experiment can be described thus: Cholesterol level in Sprague-Dawley rat serum at 100 mg/kg, po. The class given is functional. The procedure, abridged: as §1
Experiment [10] has as its system Rattus norvegicus. Briefly: Alanine aminotransferase activity in Sprague-Dawley rat serum at 25 mg/kg, po. Details: dose 25 mg/kg. The format is functional, organism-based. Summed up:
as §1

For experiment [11], the system named is Rattus norvegicus. Briefly: Triglyceride level in Sprague-Dawley rat serum at 25 mg/kg, po. The format is functional, organism-based. Details: dose 25 mg/kg. Summed up:
as §1

Experiment [12] relates to Rattus norvegicus. The experiment can be described thus: Aspartate aminotransferase activity in Sprague-Dawley rat serum at 25 mg/kg, po. Details: dose 25 mg/kg. The class given is functional, organism-based. The procedure, abridged: as §1
In experiment [13] the test system is Rattus norvegicus. Briefly: Glucose level in Sprague-Dawley rat serum at 25 mg/kg, po. Details: dose 25 mg/kg. The class given is functional, organism-based. Summed up: as §1
The subject of experiment [14] is Rattus norvegicus. The experiment can be described thus: Total bilirubin level in Sprague-Dawley rat serum at 25 mg/kg, po. The class given is functional, organism-based. Details: dose 25 mg/kg. Summed up: as §1
For experiment [15], the system named is Rattus norvegicus. The experiment can be described thus: Total protein level in Sprague-Dawley rat serum at 25 mg/kg, po. The format is functional, organism-based. Details: dose 25 mg/kg. The procedure, abridged:
as §1

The test system of experiment [16] is Rattus norvegicus. The experiment can be described thus: Gamma-glutamyl transferase activity in Sprague-Dawley rat serum at 25 mg/kg, po. The class given is functional, organism-based. Details: dose 25 mg/kg. The procedure, abridged:
as §1

Experiment [17] has as its system Rattus norvegicus. Briefly: Cholesterol level in Sprague-Dawley rat serum at 25 mg/kg, po. The class given is functional, organism-based. Details: dose 25 mg/kg. Summed up:
as §1

For experiment [18], the system named is Rattus norvegicus. Briefly: Albumin level in Sprague-Dawley rat serum at 25 mg/kg, po. The class given is functional, organism-based. Details: dose 25 mg/kg. Summed up: as §1

As for `COc1cc(-c2cc(=O)c3c(O)cc(OC4O[C@H](CO)[C@@H](O)[C@@H]4OC4OC[C@@H](O)[C@H](O)[C@H]4O)cc3o2)ccc1O` (some centres not stated), the Activity amounted to 177.22 mg/dL in the experiment on Rattus norvegicus [1]; 61.64 U/L in the experiment on Rattus norvegicus [2]; 12.03 U/L with Rattus norvegicus [3]; 3.07 g/dL with Rattus norvegicus [4]; 5.67 g/dL with Rattus norvegicus [5]; 163.36 mg/dL with Rattus norvegicus [6]. Also, the Activity in the experiment with Rattus norvegicus [7] worked out at 0.33 mg/dL; in the experiment with Rattus norvegicus [8], 68.43 U/L; in the experiment with Rattus norvegicus [9], 88.34 mg/dL.
Turning to SILYMARIN, the Activity with Rattus norvegicus [10] was 65.2 U/L; in the experiment on Rattus norvegicus [11] it was 171 mg/dL; in the experiment on Rattus norvegicus [12], 56.6 U/L; in the experiment with Rattus norvegicus [13] it was 141 mg/dL; in the experiment with Rattus norvegicus [14] it was 0.38 mg/dL; with Rattus norvegicus [15], 6.1 g/dL. The values for the Activity with Rattus norvegicus [16], in the experiment on Rattus norvegicus [17] and in the experiment on Rattus norvegicus [18] were 10.5 U/L, 80.9 mg/dL and 3.1 g/dL, respectively.
With `COc1cc(-c2cc(=O)c3c(O)cc(O)cc3o2)ccc1O` [CHRYSOERIOL], the Activity is 176.21 mg/dL in the experiment with Rattus norvegicus [1]; 62.65 U/L in the experiment on Rattus norvegicus [2]; 12.05 U/L in the experiment with Rattus norvegicus [3]; 3.05 g/dL in the experiment with Rattus norvegicus [4]; 5.61 g/dL with Rattus norvegicus [5]; 165.36 mg/dL with Rattus norvegicus [6]. Also, the Activity with Rattus norvegicus [7] turned out to be 0.33 mg/dL; in the experiment with Rattus norvegicus [8], 69.42 U/L; in the experiment on Rattus norvegicus [9] it was 88.37 mg/dL.

The values above are taken from ChEMBL document CHEMBL1146882, “Hepatoprotective activity of Schouwia thebica webb” (2006).
